Test results from ChEMBL document CHEMBL3576819, “Design, synthesis, biological evaluation and molecular docking studies of phenylpropanoid derivatives as potent anti-hepatitis B virus agents” (Eur J Med Chem, 2015).

Experiments:
Hepatitis B virus [1] = experiment: Antiviral activity against Hepatitis B virus infected in human HepG2.2.15 cells assessed as inhibition of HBeAg secretion by ELISA; assay type: functional, organism-based; conditions: HepG2 2.2.15
Procedure, shortened: (§1)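 HepG2.2.15 cells (MEM, 10% FBS, 380 µg/ml G418) seeded at 1×10^5 cells/ml, held 24 h at 37 °C, then treated with various drug concentrations; medium with drug renewed every 3 d for up to 9 d. Culture medium sampled on days 3, 6 and 9, stored at -20 °C, and assayed for secreted antigen. Lamivudine as positive control; IC50 = 50% inhibition of secretion; means of at least two experiments.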

Hepatitis B virus [2] = experiment: Antiviral activity against Hepatitis B virus infected in human HepG2.2.15 cells assessed as inhibition of HBeAg secretion at 37.5 uM after 3 days by ELISA; assay type: functional; conditions: HepG2 2.2.15, 72 h; procedure, shortened: as §1
Hepatitis B virus [3] = experiment: Antiviral activity against Hepatitis B virus infected in human HepG2.2.15 cells assessed as cell survival at 75 uM after 9 days (reference value: 100%); assay type: functional; conditions: HepG2 2.2.15, 216 h
Procedure, shortened: (§2)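 HepG2.2.15 cells (MEM, 10% FBS, 380 µg/ml G418, 37 °C, 5% CO2) seeded at 1×10^5 cells/ml, cultured 24 h, then exposed to various drug concentrations; drug-containing medium renewed every 3 d. OD read at 450 nm after 9 days; percent cell death calculated; CC50 = concentration killing 50% of cells. Means of at least two experiments.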

Hepatitis B virus [4] = experiment: Antiviral activity against Hepatitis B virus infected in human HepG2.2.15 cells assessed as inhibition of HBeAg secretion at 150 uM after 3 days by ELISA; assay type: functional; conditions: HepG2 2.2.15, 72 h; procedure, shortened: as §1
Hepatitis B virus [5] = experiment: Antiviral activity against Hepatitis B virus infected in human HepG2.2.15 cells assessed as inhibition of HBeAg secretion at 150 uM after 9 days by ELISA; assay type: functional; conditions: HepG2 2.2.15, 216 h; procedure, shortened: as §1
Hepatitis B virus [6] = experiment: Antiviral activity against Hepatitis B virus infected in human HepG2.2.15 cells assessed as inhibition of HBsAg secretion at 37.5 uM after 6 days by ELISA; assay type: functional; conditions: HepG2 2.2.15, 144 h; procedure, shortened: as §1
Hepatitis B virus [7] = experiment: Antiviral activity against Hepatitis B virus infected in human HepG2.2.15 cells assessed as inhibition of HBeAg secretion at 300 uM after 9 days by ELISA; assay type: functional; conditions: HepG2 2.2.15, 216 h; procedure, shortened: as §1
Hepatitis B virus [8] = experiment: Antiviral activity against Hepatitis B virus infected in human HepG2.2.15 cells assessed as inhibition of HBsAg secretion at 75 uM after 9 days by ELISA; assay type: functional; conditions: HepG2 2.2.15, 216 h; procedure, shortened: as §1
Hepatitis B virus [9] = experiment: Antiviral activity against Hepatitis B virus infected in human HepG2.2.15 cells assessed as inhibition of HBsAg secretion by ELISA; assay type: functional, organism-based; conditions: HepG2 2.2.15; procedure, shortened: as §1
Hepatitis B virus [10] = experiment: Antiviral activity against Hepatitis B virus infected in human HepG2.2.15 cells assessed as inhibition of HBeAg secretion at 150 uM after 6 days by ELISA; assay type: functional; conditions: HepG2 2.2.15, 144 h; procedure, shortened: as §1
Hepatitis B virus [11] = experiment: Antiviral activity against Hepatitis B virus infected in human HepG2.2.15 cells assessed as inhibition of HBeAg secretion at 37.5 uM after 9 days by ELISA; assay type: functional; conditions: HepG2 2.2.15, 216 h; procedure, shortened: as §1
Hepatitis B virus [12] = experiment: Antiviral activity against Hepatitis B virus infected in human HepG2.2.15 cells assessed as cell survival at 300 uM after 9 days (reference value: 100%); assay type: functional; conditions: HepG2 2.2.15, 216 h; procedure, shortened: as §2
Hepatitis B virus [13] = experiment: Antiviral activity against Hepatitis B virus infected in human HepG2.2.15 cells assessed as inhibition of HBsAg secretion at 300 uM after 3 days by ELISA; assay type: functional; conditions: HepG2 2.2.15, 72 h; procedure, shortened: as §1
Hepatitis B virus [14] = experiment: Antiviral activity against Hepatitis B virus infected in human HepG2.2.15 cells assessed as inhibition of HBsAg secretion at 300 uM after 9 days by ELISA; assay type: functional; conditions: HepG2 2.2.15, 216 h; procedure, shortened: as §1
Hepatitis B virus [15] = experiment: Antiviral activity against Hepatitis B virus infected in human HepG2.2.15 cells assessed as inhibition of HBsAg secretion at 75 uM after 3 days by ELISA; assay type: functional; conditions: HepG2 2.2.15, 72 h; procedure, shortened: as §1
Hepatitis B virus [16] = experiment: Antiviral activity against Hepatitis B virus infected in human HepG2.2.15 cells assessed as cell survival at 150 uM after 9 days (reference value: 100%); assay type: functional; conditions: HepG2 2.2.15, 216 h; procedure, shortened: as §2
Hepatitis B virus [17] = experiment: Antiviral activity against Hepatitis B virus infected in human HepG2.2.15 cells assessed as inhibition of HBsAg secretion at 37.5 uM after 9 days by ELISA; assay type: functional; conditions: HepG2 2.2.15, 216 h; procedure, shortened: as §1
Hepatitis B virus [18] = experiment: Antiviral activity against Hepatitis B virus infected in human HepG2.2.15 cells assessed as inhibition of HBeAg secretion at 75 uM after 6 days by ELISA; assay type: functional; conditions: HepG2 2.2.15, 144 h; procedure, shortened: as §1
Hepatitis B virus [19] = experiment: Antiviral activity against Hepatitis B virus infected in human HepG2.2.15 cells assessed as inhibition of HBsAg secretion at 150 uM after 3 days by ELISA; assay type: functional; conditions: HepG2 2.2.15, 72 h; procedure, shortened: as §1
Hepatitis B virus [20] = experiment: Antiviral activity against Hepatitis B virus infected in human HepG2.2.15 cells assessed as inhibition of HBeAg secretion at 75 uM after 9 days by ELISA; assay type: functional; conditions: HepG2 2.2.15, 216 h; procedure, shortened: as §1
Hepatitis B virus [21] = experiment: Antiviral activity against Hepatitis B virus infected in human HepG2.2.15 cells assessed as inhibition of HBsAg secretion at 37.5 uM after 3 days by ELISA; assay type: functional; conditions: HepG2 2.2.15, 72 h; procedure, shortened: as §1
[22] = Cytotoxicity against human HepG2.2.15 cells assessed as cell death after 9 days by MTT assay; assay type: cell-based, HepG2 2.2.15; procedure, shortened: as §2
Hepatitis B virus [23] = experiment: Antiviral activity against Hepatitis B virus infected in human HepG2.2.15 cells assessed as inhibition of HBeAg secretion at 300 uM after 6 days by ELISA; assay type: functional; conditions: HepG2 2.2.15, 144 h; procedure, shortened: as §1
Hepatitis B virus [24] = experiment: Antiviral activity against Hepatitis B virus infected in human HepG2.2.15 cells assessed as inhibition of HBeAg secretion at 300 uM after 3 days by ELISA; assay type: functional; conditions: HepG2 2.2.15, 72 h; procedure, shortened: as §1
Hepatitis B virus [25] = experiment: Antiviral activity against Hepatitis B virus infected in human HepG2.2.15 cells assessed as inhibition of HBsAg secretion at 150 uM after 9 days by ELISA; assay type: functional; conditions: HepG2 2.2.15, 216 h; procedure, shortened: as §1
[26] = Selectivity index, ratio of CC50 for human HepG2.2.15 cells to IC50 for Hepatitis B virus infected in human HepG2.2.15 cells assessed as inhibition of HBeAg secretion; assay type: functional
Procedure, shortened: (§3)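 Selectivity index computed as CC50/IC50, with CC50 from cell death of HepG2.2.15 cells after 9 days of treatment (OD 450 nm) and IC50 from 50% inhibition of HBeAg or HBsAg secretion in the same cells; medium with drug renewed every 3 d.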

Hepatitis B virus [27] = experiment: Antiviral activity against Hepatitis B virus infected in human HepG2.2.15 cells assessed as inhibition of HBeAg secretion at 75 uM after 3 days by ELISA; assay type: functional; conditions: HepG2 2.2.15, 72 h; procedure, shortened: as §1
Hepatitis B virus [28] = experiment: Antiviral activity against Hepatitis B virus infected in human HepG2.2.15 cells assessed as inhibition of HBeAg secretion at 37.5 uM after 6 days by ELISA; assay type: functional; conditions: HepG2 2.2.15, 144 h; procedure, shortened: as §1
[29] = Selectivity index, ratio of CC50 for human HepG2.2.15 cells to IC50 for Hepatitis B virus infected in human HepG2.2.15 cells assessed as inhibition of HBsAg secretion; assay type: functional; procedure, shortened: as §3
Hepatitis B virus [30] = experiment: Antiviral activity against Hepatitis B virus infected in human HepG2.2.15 cells assessed as inhibition of HBsAg secretion at 300 uM after 6 days by ELISA; assay type: functional; conditions: HepG2 2.2.15, 144 h; procedure, shortened: as §1
Hepatitis B virus [31] = experiment: Antiviral activity against Hepatitis B virus infected in human HepG2.2.15 cells assessed as cell survival at 37.5 uM after 9 days (reference value: 100%); assay type: functional; conditions: HepG2 2.2.15, 216 h; procedure, shortened: as §2
Hepatitis B virus [32] = experiment: Antiviral activity against Hepatitis B virus infected in human HepG2.2.15 cells assessed as inhibition of HBsAg secretion at 150 uM after 6 days by ELISA; assay type: functional; conditions: HepG2 2.2.15, 144 h; procedure, shortened: as §1
Hepatitis B virus [33] = experiment: Antiviral activity against Hepatitis B virus infected in human HepG2.2.15 cells assessed as inhibition of HBsAg secretion at 75 uM after 6 days by ELISA; assay type: functional; conditions: HepG2 2.2.15, 144 h; procedure, shortened: as §1

IC50 (Hepatitis B virus [1])	IC50 (Hepatitis B virus [9])	Structure (SMILES)	inhibition at 37.5 µM (Hepatitis B virus [2])	viability at 75 µM (Hepatitis B virus [3])	inhibition at 150 µM (Hepatitis B virus [4])	inhibition at 150 µM (Hepatitis B virus [5])	inhibition at 37.5 µM (Hepatitis B virus [6])	inhibition at 300 µM (Hepatitis B virus [7])	inhibition at 75 µM (Hepatitis B virus [8])	inhibition at 150 µM (Hepatitis B virus [10])	inhibition at 37.5 µM (Hepatitis B virus [11])	viability at 300 µM (Hepatitis B virus [12])	inhibition at 300 µM (Hepatitis B virus [13])	inhibition at 300 µM (Hepatitis B virus [14])	inhibition at 75 µM (Hepatitis B virus [15])	viability at 150 µM (Hepatitis B virus [16])	inhibition at 37.5 µM (Hepatitis B virus [17])	inhibition at 75 µM (Hepatitis B virus [18])	inhibition at 150 µM (Hepatitis B virus [19])	inhibition at 75 µM (Hepatitis B virus [20])	also measured
202 µM	191 µM	COc1ccc(/C=C/C(=O)O/N=C/c2ccco2)cc1OC	14.1%	120%	30.4%	43.7%	20.8%	56.6%	39.4%	42%	27%	103%	47.2%	55%	33.6%	114%	21.2%	27.9%	39.7%	37.3%	inhibition at 37.5 µM (Hepatitis B virus [21]): 19.9%; CC50 at 216 h [22]: 624 µM; inhibition at 300 µM (Hepatitis B virus [23]): 48.8%; inhibition at 300 µM (Hepatitis B virus [24]): 41.8%; inhibition at 150 µM (Hepatitis B virus [25]): 47.3%; Ratio CC50/IC50 [26]: 3.1; inhibition at 75 µM (Hepatitis B virus [27]): 18.2%; inhibition at 37.5 µM (Hepatitis B virus [28]): 20%; Ratio CC50/IC50 [29]: 3.26; inhibition at 300 µM (Hepatitis B virus [30]): 53.8%; viability at 37.5 µM (Hepatitis B virus [31]): 128%; inhibition at 150 µM (Hepatitis B virus [32]): 44.2%; inhibition at 75 µM (Hepatitis B virus [33]): 36.5%
378 µM	229 µM	COc1ccc(/C=C/C(=O)O/N=C/c2cccs2)cc1OC	0.63%	101%	11.8%	26.9%	19.8%	52.3%	29.3%	20.4%	18.6%	97.7%	47.6%	55%	28.4%	98.7%	20.5%	15.3%	40.7%	22.6%	inhibition at 37.5 µM (Hepatitis B virus [21]): 17.4%; CC50 at 216 h [22]: 574 µM; inhibition at 300 µM (Hepatitis B virus [23]): 35.4%; inhibition at 300 µM (Hepatitis B virus [24]): 14.3%; inhibition at 150 µM (Hepatitis B virus [25]): 42.8%; Ratio CC50/IC50 [26]: 1.52; inhibition at 75 µM (Hepatitis B virus [27]): 7.04%; inhibition at 37.5 µM (Hepatitis B virus [28]): 8.58%; Ratio CC50/IC50 [29]: 2.51; inhibition at 300 µM (Hepatitis B virus [30]): 52.6%; viability at 37.5 µM (Hepatitis B virus [31]): 114%; inhibition at 150 µM (Hepatitis B virus [32]): 41.2%; inhibition at 75 µM (Hepatitis B virus [33]): 29.6%
